Compound activity as filed in PubChem.
Shown are actives, neighbours in structure and some others; about 2.9% of the full set was active somewhere.
S1P1 ag-PAM: S1P1 (human) agonism or agonism potentiation; P21453; AID 449; S1P1 CRE-bla cells, forskolin, beta-lactamase FRET, potentiator mode; S1P1 agonist co-added at EC20, 2 nM; 100% = saturating reference agonist, 0% = basal; 0.57% of 56,000 active; activation, % at 9.5 µM;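 active = activation above a cutoff set at the mean activation of all tested compounds plus 3 SD, cut at about 54% in these data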;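 note: forskolin at 4 µM as EC80 and the EC20 agonist is SEW2871; 100% = SEW2871 at its EC100 plus forskolin at EC80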
5-HT1A blocker: 5-HT1a (human) receptor antagonism; P08908; CHO 5-HT1a Ga15 NFAT-bla reporter, antagonist mode; inhibition, % at 10 µM; 0.68% of 62,000 active;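 active = inhibition above the mean of all tested compounds plus 3 SD, cut at about 43% in these data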;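 note: receptor stimulated by 5-CT agonist at 100 nM near EC80; beta-lactamase reporter measured by ratiometric fluorescence of a cleavable substrate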
HTR1E antagonist: antagonists of human 5-HT1E serotonin receptor; 0.99% of 65,000 active; CHO 5-HT1E Ga15 NFAT-bla reporter, FRET, antagonist; P28566; inhibition, % at 6 µM;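 active = inhibition above a set limit, the mean inhibition across every tested compound plus 3 SD, cut at about 29% in these data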;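 note: signal is the 460 over 535 nm emission ratio of beta-lactamase substrate; 0% = agonist plus DMSO wells and 100% = wells without agonist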
Target sequence (P28566 whole entry, looked up): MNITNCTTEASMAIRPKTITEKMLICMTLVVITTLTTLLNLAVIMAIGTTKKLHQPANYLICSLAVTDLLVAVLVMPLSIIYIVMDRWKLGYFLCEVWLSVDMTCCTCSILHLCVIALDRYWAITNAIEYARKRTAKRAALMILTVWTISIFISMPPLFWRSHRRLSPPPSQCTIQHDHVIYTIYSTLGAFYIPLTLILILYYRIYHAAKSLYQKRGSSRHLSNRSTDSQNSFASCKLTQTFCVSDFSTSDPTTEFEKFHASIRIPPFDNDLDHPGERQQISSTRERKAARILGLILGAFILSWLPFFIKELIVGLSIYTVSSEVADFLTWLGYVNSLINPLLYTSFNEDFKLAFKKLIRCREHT
S1P3 ag: S1P3 (human) receptor agonism; AID 373; activation, % at 4.5 µM; S1P3 NFAT-BLA reporter cells, FRET ratio; relative to 1 µM S1P, basal subtracted; 0.1% of 60,000 active;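 active = activation above the screen-wide mean plus 3 SD, cut at about 4.5% in these data, passing the limit was not always enough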
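Assay system: CHO cells stably expressing human S1P3, Gα16 and NFAT-β-lactamase reporter. Timing: overnight plating, 4 h compound 37 °C, 2 h substrate RT. Signal: β-lactamase FRET emission ratio 460/535 nm. Measure: percent activation versus median 1 µM S1P response, basal-subtracted, per plate. Repeats: primary screen single test, confirmation screen in triplicate.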
HTR1A agonist: activates the human 5-HT1a serotonin receptor. AID 567. activation, % at 10 µM. 0.56% of 65,000 active. CHO 5-HT1a Ga15 NFAT-bla reporter, FRET ratio; 0% basal, 100% maximal reference agonist. P08908;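 active = activation above the screen-wide mean activation plus 3 SD, cut at about 19% in these data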;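 note: 0% = DMSO wells and 100% = 5-CT at EC100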
5HT1E ag: activates the human 5-HT1E serotonin receptor | P28566 | CHO 5-HT1E Ga15 NFAT-bla reporter, FRET; 0% DMSO wells, 100% control agonist wells | activation, % at 6 µM | 0.69% of 65,000 active | AID 574;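 active = activation above a set limit, the screen-wide mean activation plus 3 SD, cut at about 8.5% in these data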;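 note: 100% = positive control agonist at 1 µM giving full maximal response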
* marks the source's active call; other numbers are inactive results.

Results for CCOC(=O)Nc1ccc2c(c1)N(C(=O)CN1CCN(C)CC1)c1ccccc1S2 ?
S1P1 ag-PAM: 6; 5-HT1A blocker: 15; HTR1E antagonist: 2; S1P3 ag: -1; HTR1A agonist: 0; 5HT1E ag: 0

Results for CCCCOc1ccccc1NC(=O)Cn1c(-c2nonc2N)nc2ccccc21 ?
S1P1 ag-PAM: 29; 5-HT1A blocker: 62*; HTR1E antagonist: 71*; S1P3 ag: -1; HTR1A agonist: -3; 5HT1E ag: 3

What do the screens show for `CCC(C(=O)NC1CCCC1)N(Cc1ccco1)C(=O)Cn1nnc(-c2ccc(C)cc2)n1` (stereo not drawn)?
S1P1 ag-PAM: 8; 5-HT1A blocker: 19; HTR1E antagonist: 5; S1P3 ag: -2; HTR1A agonist: -2; 5HT1E ag: 9.0*

How did O=C(COc1ccccc1)Nn1cnc2ccccc21 do in these assays?
S1P1 ag-PAM: 9; 5-HT1A blocker: -3; HTR1E antagonist: -2; S1P3 ag: 0; HTR1A agonist: -3; 5HT1E ag: 0

Results for O=C(CCn1nnc2ccccc21)Nc1nnc(Cc2ccc(F)cc2)s1 ?
S1P1 ag-PAM: -6; 5-HT1A blocker: 6; HTR1E antagonist: 3; S1P3 ag: -2; HTR1A agonist: -1; 5HT1E ag: 13*

What do the screens show for `COC(=O)c1cc(-c2c(C)oc3cc(OC)ccc3c2=O)c(C)o1`?
S1P1 ag-PAM: -14; 5-HT1A blocker: -8; HTR1E antagonist: -12; S1P3 ag: 0; HTR1A agonist: 1; 5HT1E ag: 0

Results for O=C(CSc1nccn1-c1ccc(F)cc1)Nc1ccc2c(c1)OCO2 ?
S1P1 ag-PAM: 9; 5-HT1A blocker: 12; HTR1E antagonist: 1; S1P3 ag: -1; HTR1A agonist: -1; 5HT1E ag: 14*

Results for Cc1cccc(-n2ncc3c(NCc4ccco4)ncnc32)c1 ?
S1P1 ag-PAM: -6; HTR1E antagonist: 33*; S1P3 ag: -3; HTR1A agonist: 1; 5HT1E ag: 0

How did C1CCC(c2nn3c(-c4n[nH]c5c4CCC5)nnc3s2)CC1 do in these assays?
S1P1 ag-PAM: -54; 5-HT1A blocker: -11; HTR1E antagonist: 16; S1P3 ag: 0; HTR1A agonist: -3; 5HT1E ag: 0

Results for CC1(C)CC(=O)C(C=Nc2ccc3cn[nH]c3c2)=C(O)C1 ?
S1P1 ag-PAM: 13; 5-HT1A blocker: 36; HTR1E antagonist: 40*; S1P3 ag: -2; HTR1A agonist: -3; 5HT1E ag: 0

Results for CC(C)OCCCn1c(=NC(=O)c2ccncc2)c(C#N)cc2c(=O)n3ccccc3nc21 ?
S1P1 ag-PAM: -61; 5-HT1A blocker: -34; HTR1E antagonist: -6; S1P3 ag: 2; HTR1A agonist: 37*; 5HT1E ag: 9.1*

Results for CC1CN(c2nc3c(c(=O)[nH]c(=O)n3C)n2Cc2ccccc2F)CC(C)O1 (stereo not drawn) ?
5-HT1A blocker: -7; HTR1E antagonist: 4; HTR1A agonist: 2; 5HT1E ag: 1

How did Cc1ccc(-c2cc(-c3ccc(Cl)cc3)c(C#N)c(N)n2)o1 do in these assays?
S1P1 ag-PAM: -216; 5-HT1A blocker: -5; HTR1E antagonist: -2; S1P3 ag: 5.9*; HTR1A agonist: 4; 5HT1E ag: 0

What do the screens show for `COc1ccc(-c2nnc(SCC(=O)NC(C)c3ccccc3)o2)cc1OC` (stereo not drawn)?
S1P1 ag-PAM: -8; 5-HT1A blocker: 8; HTR1E antagonist: -8; S1P3 ag: -1; HTR1A agonist: 0; 5HT1E ag: 1

How did O=C(CS(=O)(=O)Cc1ccccc1)N1CCN(c2cccc(C(F)(F)F)c2)CC1 do in these assays?
S1P1 ag-PAM: -5; 5-HT1A blocker: -4; HTR1E antagonist: -11; S1P3 ag: -1; HTR1A agonist: -2; 5HT1E ag: 5

Results for COc1ccc(CCNC(=O)c2cc3ccccn3n2)c(OC)c1OC ?
S1P1 ag-PAM: -28; 5-HT1A blocker: -8; HTR1E antagonist: 0; S1P3 ag: -1; HTR1A agonist: -2; 5HT1E ag: 1
